Values after ≈ are worked out from the molar mass of the structure shown. Active and inactive are the calls of the source. The calls are words filed in the database; no cut-off is given here.
Columns and labels:
Bel-7402 [1] = assay: Cytotoxicity against human BEL-7402 cells assessed as photo-induced growth inhibition upto 2.5 ug/mL after 24 hrs in dark by MTT assay; format: functional; set-up: scale not given: the % may be the effect or the level left
In short: (§1)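 Human hepatoma BEL-7402 cells were incubated with compound (0.03125–2.5 µg/mL) in the dark for 24 h at 37 °C. Cells in the light arm were then irradiated with a 670 nm laser at 10 J/cm² (56 mW/cm² for 3 min); dark-arm cells were not irradiated. Cells were then incubated for 24 h at 37 °C and survival was read by MTT in triplicate. IC50 was reported with 95% confidence limits.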

Bel-7402 [2] = assay: Cytotoxicity against human BEL-7402 cells assessed as photo-induced growth inhibition after 24 hrs in dark by MTT assay; format: functional, cell-based; conditions: Bel-7402, 24 h; in short: as §1
Bel-7402 [3] = assay: Induction of apoptosis in human BEL-7402 cells […] by methyl green-pyronin staining method; format: functional, cell-based

Row | Compound | Activity (Bel-7402 [1]) [%] | IC50 (Bel-7402 [2]) [µg/mL] | Activity (Bel-7402 [3])
1 | CCC1=C(C)c2cc3[nH]c(cc4nc(c(C(=O)OC)c5[nH]c(cc1n2)c(C)c5C(=O)OC)C(CCC(=O)OC)=C4C)[C@@]1(C)C3=CC=C(C(=O)OC)[C@H]1C(=O)OC | >92 | 0.27 (≈ 0.353 µM) | –
2 | CCC1=C(C)c2cc3[nH]c(cc4nc(c5c6[nH]c(cc1n2)c(C)c6C(=O)C5C(=O)OC)C(CCC(=O)OC)=C4C)[C@@]1(C)C3=CC=C(C(=O)OC)[C@H]1C(=O)OC (some centres undefined) | >92 | 0.26 (≈ 0.348 µM) | Active
3 | CCC1=C(C)c2cc3[nH]c(cc4nc(c(CC(=O)OC)c5[nH]c(cc1n2)c(C)c5C(=O)OC)C(CCC(=O)OC)=C4C)[C@@]1(C)C3=CC=C(C(=O)OC)[C@H]1C(=O)OC | >92 | 1.32 (≈ 1.69 µM) | –
4 | CCC1=C(C)c2cc3[nH]c(cc4nc(c(C)c5[nH]c(cc1n2)c(C)c5C(=O)OC)C(CCC(=O)OC)=C4C)[C@@]1(C)C3=CC=C(C(=O)OC)[C@H]1C(=O)OC | >92 | 0.47 (≈ 0.652 µM) | –

From ChEMBL document CHEMBL1141607, “Design, synthesis, and in vitro photodynamic activities of benzochloroporphyrin derivatives as tumor photosensitizers” (Bioorg Med Chem Lett, 2008)
